Measured values taken from the array DNA melting data of Ke et al. (doi:10.1101/2024.01.08.574731).

How the values were obtained:
[1] = folding enthalpy; higher = less favourable; fluorescence melt of hairpins on a sequencing array, two-state fit; conditions: sodium 0.088 M
Method in brief: (§1)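 To match UV melts, fitted temperatures were raised by 9.35 °C. These fits were bootstrapped two-state models that gave melting temperature and folding enthalpy, combined by inverse variance over four replicates. The input was normalised Cy3 fluorescence of library hairpins with annealed Cy3 and quencher oligos on a sequenced MiSeq flow cell, imaged in 50 mM Na-HEPES pH 8.0, 25 mM NaCl in 2.5 °C steps up to 60 °C.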

[2] = melting temperature; fluorescence melt of hairpins on a sequencing array, two-state fit, raised by 9.35 °C to match UV melts; conditions: sodium 0.088 M
Method in brief: as §1

Sequence	folding enthalpy [1] [kcal/mol]	Tm [2] [°C]
GATCTTAGCAAGATC ((((((...))))))	-31.9	46.2
GACACCGGAAACGATGTC ((((.((....)).))))	-29.6	45.2
GCGAACCTTCGC ((((....))))	-24.2	50.3
GCTAGCGAAAGCTATAGC ((((((....)))..)))	-18.5	46.5
GATGACGAAAGTCAGATC ((((((....)))..)))	-17.8	52.1
GCTCTGCGAAAGCTGTGC ((.(.((....)).).))	-21	43.6
GTAATACGAAAGTAGTAC (((.(((....))).)))	-34.5	42.5
GAATCACGAAAGTGTTC (((.(((....))))))	-15.5	39.3
GATCGCCCGGCGATC ((((((...))))))	-40.9	68.5
GTCATGGCGAAAGCCGAC (((..(((....))))))	-13.4	42.6
GATCGACTATTCGATC ((((((....))))))	-38.4	50.5
GGTGATGGAAACATCATC (.(((((....))))).)	-30.6	47.8
GCGAGTCTTCGC ((((....))))	-26.2	57.2
GCTACCCCGAAAGGGAGC (((..(((....))))))	-22.8	46.9
GACTGAGGAAACCCAGTC (((((.(....).)))))	-33.7	44.8
GTTTTTGGAAACAGAAAC ((((.((....)).))))	-28.1	32.7
GATCTCTGAGAGATC ((((((...))))))	-32.5	52.1
GTCGCTCGAAAGAGAGAC (((.(((....))).)))	-42.9	58.4
CGCGGACTACTCCGCG ((((((....))))))	-30.9	69
GCCAACGAAAGTTCTGGC ((((((....)))..)))	-24.9	38
GCAGAGCGAAAGCGCAGC ((.(.((....)).).))	-19.6	59.6
GGTCGGCCGAAAGGCACC (((..(((....))))))	-10.9	34.7
GCCGTCACGAAAGTGGGC (((..(((....))))))	-19.5	48.5

Sequence	folding enthalpy [1] [kcal/mol]	Tm [2] [°C]
GACCACGAAAGTGTGGTC ((((((....)))..)))	-41	55.2
GCTGTGCGAAAGCCCCGC ((.(.((....)).).))	-12.5	31.1
GAGCGACGAAAGTCCCTC (((.(((....))).)))	-16.1	43.6
GACGTGGGAAACCGTGTC (((..((....))..)))	-16.8	36.6
GAGAAGCGAAAGCTCCTC (((.(((....))).)))	-21.7	45.1
GGCGGCGGAAACGCCACC ((.((((....)))).))	-27.5	63.7
GCCCATTCGAAAGAAGGC (((..(((....))))))	-15.8	33
GTGCTCCCGAAAGGGCAC (((..(((....))))))	-19.9	49.8
GTGGTTGGAAACAGCTAC ((.(.((....)).).))	-23.3	33.1
GCACGCCGAAAGGCCTGC (((.(((....))).)))	-23.2	48.8
GATCAATAGTTGATC ((((((...))))))	-26.2	40.5
GAGCCTGGAAACGGGCTC (((((.(....).)))))	-47.8	58.9
GATCTGGGAAACTAGATC (((((.(....).)))))	-32.2	42.4
GCATTGGGAAACCAACGC ((.((((....)))).))	-29.4	42.2
GGAGCGCGAAAGCGTCC (((.(((....))))))	-13.9	52.1
GTCCTCGAAAGAGGAGAC ((((((....)))..)))	-10.2	47.8
GATCACTTTGGTGATC ((((((....))))))	-42.3	57.8
GATATCCGAAAGGACATC (((.(((....))).)))	-22	38.9
GATCGCCCCCGCGATC ((((((....))))))	-37.6	66.8
GTTTCCGCGAAAGCGAAC (((..(((....))))))	-9.18	23.6
GGTACGCGAAAGCGAACC (((.(((....))).)))	-24.8	58
GCTCCGCGAAAGCGAGC (((.(((....))))))	-20.6	61.7
CGAATCGGAAACGATCG (((.(((....))))))	-32.4	45.6

Sequence	folding enthalpy [1] [kcal/mol]	Tm [2] [°C]
GAACGCGAAAGCGTTTC ((((((....))).)))	-10.7	57.7
GTCCCCGGAAACGGGGGC (.(((((....))))).)	-19.5	68
GCTGCCGAAAGGCCTAGC ((((((....)))..)))	-14.2	41
GCATCCGAAAGGATCTGC ((((((....)))..)))	-17.1	46.5
GTGCTTGAAAAAGCAC ((((((....))))))	-27.9	63.3
GTGCCACGAAAGTGCCAC (((.(((....))).)))	-20.5	47.6
GGTGTAGGAAACTACGCC ((.((((....)))).))	-43.2	52.3
GCCTGGGCGAAAGCCGGC (((..(((....))))))	-23.7	55.2
GTCGAGGGAAACCTCGGC (.(((((....))))).)	-35.8	57.3
GGACAGCGAAAGCTCTCC (((.(((....))).)))	-18.3	38.4
GCTTCAGGAAACTAAAGC ((((.((....)).))))	-26.3	28.7
GCAGCGCGAAAGCGAAGC ((..(((....)))..))	-18.7	57.5
GGATGCGAAAGCATTTCC ((((((....)))..)))	-11.1	38.8
GATCGTACCCACGATC ((((((....))))))	-40	54.1
GCATTGCGAAAGCAGTGC (((.(((....))).)))	-48.9	59.8
GGCGTTGGAAACGACGTC (.(((.(....).))).)	-29.8	58.1
GCGTACGTACGC ((((....))))	-29.9	55.3
GATCGCTAAAGCGATC ((((((....))))))	-27.7	67.1
GAATCCCGAAAGGGGTTC (((.(((....))).)))	-33.9	58.1
GCCAGGCGAAAGCCGCGC ((..(((....)))..))	-18	58.4
GATCAACGTATTGATC ((((((....))))))	-26.9	44.1
GAAGGCGAAAGCCGATTC ((((((....)))..)))	-14.7	57.8
GGCATACGAAAGTAAGCC (((.(((....))).)))	-37.1	54
